According to PMC4258842 (Nature communications, 2014):
“Also recorded” adds a separate entry of the source. Each block holds one molecule with its values, some of them ahead of it.

Columns and labels:
[1] = target: T1, FOXM1 DBD-DNA interaction (Homo sapiens, UniProt Q08050); experiment: EMSA displacement of FOXM1 DBD-DNA interaction; format: binding
T1 sequence (Q08050 222-360): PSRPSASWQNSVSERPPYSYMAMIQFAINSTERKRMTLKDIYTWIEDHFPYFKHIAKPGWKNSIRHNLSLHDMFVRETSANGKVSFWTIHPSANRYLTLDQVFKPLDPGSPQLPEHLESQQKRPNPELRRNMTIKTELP
Procedure, shortened: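 The DNA-binding domain of human FOXM1c was expressed as a GST fusion in E. coli BL21(DE3), induced with 1 mM IPTG at 18°C overnight. DBD (750 nM final) was preincubated with test compound 1.5 h at RT. FAM-labelled 16-bp consensus dsDNA (15 nM final) was added for 15 min. Samples ran on 6% retardation gels and were imaged by fluorescence.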

[2] = tested on: MCF-7 breast cancer cells; experiment: 72 h growth inhibition in MCF-7 cells; format: cell-based; details: Homo sapiens, MCF7, 72 h, read-out: GI50 (50% growth inhibition)
Procedure, shortened: (§1)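 Cell lines came from ECACC. MCF-7 and MDA-MB-231 were grown in DMEM + 10% FBS, and PEO-1 in RPMI + 10% FBS. Cells were exposed to test compound for 72 h. GI50 is the concentration giving 50% growth inhibition.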

[3] = tested on: MDA-MB-231 ER-negative breast cancer cells; experiment: Cell viability assay, MDA-MB-231 cells; format: cell-based; details: Homo sapiens, MDA-MB-231, 72 h
Procedure, shortened: as §1

[4] = tested on: PEO-1 ovarian cancer cells; experiment: Cell viability assay, PEO-1 cells; format: cell-based; details: Homo sapiens, PEO1, 72 h
Procedure, shortened: as §1

[5] = tested on: FOXM1 in MCF-7 cells; experiment: Western blot of total lysate and chromatin fraction of treated MCF-7 cells; format: cell-based, human; details: 6 h, 20 μM
Procedure, shortened: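 MCF-7 cells were treated 6 h with test compound or DMSO. Whole-cell RIPA lysates and isolated chromatin pellets (sonicated in Laemmli buffer) ran on 8–16% Tris-glycine gels. Blots were probed overnight at 4°C with anti-FOXM1 (1:1000), actin (1:5000) or histone H3 (1:10000), then with IR-dye secondaries. FOXM1 was quantified relative to actin (lysate) or H3 (chromatin).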

[6] = tested on: 20S proteasome; experiment: 20S proteasome activity assay; format: biochemical; details: 10 μM inhibitor, 37°C, 90 m
Procedure, shortened: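 Recombinant 20S proteasome with an AMC-linked peptide substrate that fluoresces on cleavage. Substrate dilution of 1:200 was chosen from an AMC standard curve. Test compound at 10 μM or DMSO control was mixed with enzyme and substrate and incubated 90 min at 37°C. Fluorescence was read at 380/460 nm and normalized to DMSO, with MG-132 as reference inhibitor.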

[7] = tested on: FOXM1 occupancy at CCNB1 and CDC25B gene promoters; experiment: FOXM1 ChIP followed by qRT-PCR in MCF-7 cells; format: cell-based, human; details: 6 h treatment
Procedure, shortened: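 MCF-7 cells at 70% confluence were treated 6 h with test compound or DMSO. Cells were crosslinked with 1% formaldehyde 10 min at RT, quenched with glycine, lysed and sonicated. Immunoprecipitation used 3 μg rabbit polyclonal anti-FOXM1 on protein-A beads overnight, with elution at 65°C for 16 h. SYBR qPCR (40 cycles) amplified CDC25B and CCNB1 promoters. Enrichment was normalized to a cyclin D1 intergenic control region.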

[8] = tested on: FOXM1 target gene transcripts in MCF-7 cells; experiment: RNA-seq differential expression in MCF-7 cells; format: cell-based, human; details: 6 h
Procedure, shortened: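 MCF-7 cells were treated for 3, 6 or 9 h, in three replicates per time point, against 0 h controls. TruSeq libraries gave 100-nt single-end reads, which were adapter/quality trimmed, aligned to hg19 and counted per gene. Differential expression used the edgeR exact test with library-size (CPM) normalization, and FDR < 0.01 counted as significant.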

[9] = tested on: genes with FOXM1 promoter occupancy (ENCODE ChIP-seq, MCF-7); format: cell-based, human; details: ENCODE ChIP-seq datasets
Procedure, shortened: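 Differentially expressed genes at 3 h were defined as FDR < 0.01 and logFC > 0.3 […]. ENCODE FOX-family ChIP-seq peaks (MACS) shared by both duplicates were mapped to promoters (−2000 to +100 bp of TSS). Proportions were compared by chi-squared test. Temporal clusters came from fuzzy c-means (9 clusters, fuzzification 1.35) on 1552 genes with abs(logFC) > 0.75.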

[10] = tested on: CDC25B expression in MDA-MB-231 cells; experiment: CDC25B expression in MDA-MB-231 cells; format: cell-based, human; details: 3 h treatment
Procedure, shortened: (§2)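 MDA-MB-231 (DMEM + 10% FBS) or PEO-1 (RPMI + 10% FBS) cells were exposed to test compound for 3 h. CDC25B transcript was measured by qRT-PCR with commercial gene-specific primer sets, with ACTB and YWHAZ primer sets also run.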

[11] = tested on: CDC25B expression in PEO-1 cells; experiment: CDC25B expression in PEO-1 cells; format: cell-based, human; details: 3 h treatment
Procedure, shortened: as §2

[12] = target: T2, FOXM1 DBD (GST fusion) (Homo sapiens, UniProt Q08050 222-360); experiment: competition
T2 sequence: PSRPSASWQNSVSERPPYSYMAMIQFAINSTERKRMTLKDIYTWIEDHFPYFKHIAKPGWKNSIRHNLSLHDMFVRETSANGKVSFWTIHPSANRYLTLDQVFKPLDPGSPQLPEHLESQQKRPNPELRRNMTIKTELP

[13] = target: T2, FOXM1 DBD (GST fusion); experiment: EMSA
[14] = target: T3, FOXM1 full length (FOXM1c, GST fusion) (Homo sapiens, UniProt Q08050 1-763); experiment: fluorescence polarization
T3 sequence: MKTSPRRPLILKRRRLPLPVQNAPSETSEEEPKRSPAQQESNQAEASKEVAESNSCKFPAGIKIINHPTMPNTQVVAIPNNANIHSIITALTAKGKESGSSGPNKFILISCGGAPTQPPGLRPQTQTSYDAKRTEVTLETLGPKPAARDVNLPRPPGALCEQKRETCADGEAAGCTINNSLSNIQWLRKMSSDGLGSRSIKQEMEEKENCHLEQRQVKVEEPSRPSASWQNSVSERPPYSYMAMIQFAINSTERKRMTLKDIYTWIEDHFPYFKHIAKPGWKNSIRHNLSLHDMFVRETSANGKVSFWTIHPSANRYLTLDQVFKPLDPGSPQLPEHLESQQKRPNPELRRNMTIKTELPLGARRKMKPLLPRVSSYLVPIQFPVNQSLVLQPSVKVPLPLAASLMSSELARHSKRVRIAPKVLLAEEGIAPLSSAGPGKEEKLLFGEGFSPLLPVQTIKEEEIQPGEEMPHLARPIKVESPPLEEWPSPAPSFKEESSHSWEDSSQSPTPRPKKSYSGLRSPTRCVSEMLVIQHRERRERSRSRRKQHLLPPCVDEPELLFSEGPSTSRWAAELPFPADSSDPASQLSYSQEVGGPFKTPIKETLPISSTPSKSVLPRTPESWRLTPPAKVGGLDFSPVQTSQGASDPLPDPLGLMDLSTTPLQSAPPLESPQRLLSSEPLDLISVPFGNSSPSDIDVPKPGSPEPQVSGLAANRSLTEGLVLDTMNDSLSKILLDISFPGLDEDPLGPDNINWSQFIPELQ

[15] = target: T2, FOXM1 DBD (GST fusion); experiment: fluorescence polarization
[16] = target: T2, FOXM1 DBD (GST fusion); experiment: fluorescence polarization; remark: listed apart in the source

IC50 [1]: 45000 ± 16400 nM
GI50 [2]: 2700 nM
Molecule: C=C(NC(=O)C(=C)NC(=O)c1csc(C2=N[C@@H]3c4csc(n4)[C@H]4NC(=O)c5csc(n5)[C@H]([C@](C)(O)[C@@H](C)O)NC(=O)[C@H]5CSC(=N5)/C(=C/C)NC(=O)[C@H]([C@@H](C)O)NC(=O)c5csc(n5)[C@]3(CC2)NC(=O)[C@H](C)NC(=O)C(=C)NC(=O)[C@H](C)NC(=O)[C@H]([C@@H](C)CC)N[C@@H]2C=Cc3c([C@H](C)O)cc(nc3[C@H]2O)C(=O)O[C@@H]4C)n1)C(N)=O [thiostrepton, reference compound]

IC50 [1]: 22500 ± 12300 nM
GI50 [2]: 18000 ± 3000 nM
GI50 [3]: 21800 nM
GI50 [4]: 18100 nM
enrichment of differentially expressed genes for promoter occupancy of other FOX transcription factors (FOXA1, FOXA2, FOXP2) [9]: did not show enrichment
Molecule: Nc1c(C(=O)Nc2ccc(F)cc2)sc2nc(-c3cccs3)cc(C(F)(F)F)c12 [FDI-6, 3-amino-N-(4-fluorophenyl)-6-(thiophen-2-yl)-4-(trifluoromethyl)thieno[2,3-b]pyridine-2-carboxamide]
decrease of chromatin bound FOXM1 ([5]; MCF-7 cells, normalized to Histone H3): ~50%
overall amount of FOXM1 protein ([5]; MCF-7 total lysate, normalized to Actin): unaffected
inhibition of the 20S proteasome [6]: did not inhibit; also recorded: inactive
change in FOXM1 occupancy at CCNB1 gene promoter [7]: −0.68 log2 fold
change in FOXM1 occupancy at CDC25B gene promoter [7]: −0.64 log2 fold
AURKA transcript change [8]: −0.83 log2 fold change
CCNA2 transcript change [8]: −0.65 log2 fold change
CCNB1 transcript change [8]: −0.86 log2 fold change
CDKN3 transcript change [8]: −0.739 log2 fold change
CENPA transcript change [8]: −0.61 log2 fold change
KIF20A transcript change [8]: −1.22 log2 fold change
NEK2 transcript change [8]: −0.86 log2 fold change
PLK1 transcript change [8]: −0.92 log2 fold change
CDC25B expression [10]: down-regulates
CDC25B expression [11]: down-regulates

B1: unlabeled FOXM1 consensus DNA, 16 bp (dsDNA)
DNA 1: AAACAAACAAACAATC
DNA 2: GATTGTTTGTTTGTTT
IC50 [12]: 57 ± 5 nM

B2: FOXM1 consensus DNA probe, 16 bp (dsDNA)
DNA 1: AAACAAACAAACAATC
DNA 2: GATTGTTTGTTTGTTT
Kd [13]: 301 ± 21 nM
Kd [14]: 300 ± 64 nM
Kd [15]: 224 ± 30 nM
Kd [16]: 158 nM
